Reference: ChEMBL document CHEMBL4152260, “Design, synthesis and biological evaluation of novel quinazoline-2,4-diones conjugated with different amino acids as potential chitin synthase inhibitors” (Eur J Med Chem, 2018)
In brackets after ≈: the same amount, converted by molar mass.

Tests used:
[1] = system: Saccharomyces cerevisiae; test: Inhibition of yeast chitin synthase at 300 ug/ml using UDP-GlcNAc as substrate measured after 1 hr relative to control
In short: (§1)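 Membrane CHS from S. cerevisiae CGMCC2.145 (YPAD, 30 °C, 48 h; sonication; 55000 g pellet in Tris/33% glycerol). Wells coated with WGA and blocked with BSA. Reaction in pH 6.8 Tris-maleate with 40 mM GlcNAc, 2 mM UDP-GlcNAc, 37 °C, 1 h. Product detected with WGA-HRP and TMB/H2O2, A450. Test solutions 300–18.75 μg/mL. Inhibition = (B0−Bn)/(B0−OD0); IC50 from log c plot.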

[2] = system: Aspergillus fumigatus; test: Antifungal activity against Aspergillus fumigatus GIMCC 3.19 measured after 24 hrs; assay type: functional; conditions: GIMCC 3.19, 24 h
[3] = system: Aspergillus flavus; test: Antifungal activity against Aspergillus flavus ATCC 16870 measured after 24 hrs; assay type: functional; conditions: ATCC 16870, 24 h
[4] = system: Cryptococcus neoformans; test: Antifungal activity against Cryptococcus neoformans ATCC 32719 measured after 24 hrs; assay type: functional; conditions: ATCC 32719, 24 h
[5] = system: Candida albicans; test: Antifungal activity against Candida albicans ATCC 76615 measured after 24 hrs; assay type: functional; conditions: ATCC 76615, 24 h
[6] = Inhibition of yeast chitin synthase using UDP-GlcNAc as substrate measured after 1 hr; design: species or system Saccharomyces cerevisiae; in short: as §1
[7] = system: Candida albicans; test: Antifungal activity against Candida albicans ATCC 76615 measured after 48 hrs by two-dimensional broth microdilution checkboard method; assay type: functional; conditions: ATCC 76615, 48 h
In short: (§2)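 MICs of each agent alone re-determined in the checkerboard run. Two-dimensional broth microdilution per CLSI M27-A3, 35 °C for 48 h, each test performed twice (duplicate).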

[8] = system: Aspergillus flavus; test: Antifungal activity against Aspergillus flavus ATCC 16870 measured after 48 hrs by two-dimensional broth microdilution checkboard method; assay type: functional; conditions: ATCC 16870, 48 h; in short: as §2
[9] = system: Aspergillus fumigatus; test: Antifungal activity against Aspergillus fumigatus GIMCC 3.19 measured after 48 hrs by two-dimensional broth microdilution checkboard method; assay type: functional; conditions: GIMCC 3.19, 48 h; in short: as §2
[10] = system: Cryptococcus neoformans; test: Antifungal activity against Cryptococcus neoformans ATCC 32719 measured after 48 hrs by two-dimensional broth microdilution checkboard method; assay type: functional; conditions: ATCC 32719, 48 h; in short: as §2
[11] = system: Candida albicans; test: Synergistic antifungal activity against Candida albicans ATCC 76615 measured after 48 hrs in presence of fluconazole by two-dimensional broth microdilution checkboard method; assay type: functional; conditions: ATCC 76615, 48 h
In short: (§3)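 Two-dimensional broth microdilution checkerboard combining test agent with fluconazole per CLSI M27-A3, 35 °C for 48 h, duplicate runs. Combination MICs read. FIC index = MIC_A(comb)/MIC_A(alone) + MIC_B(comb)/MIC_B(alone). Interaction classed synergistic ≤0.5, indifferent >0.5–4, antagonistic >4.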

[12] = system: Aspergillus flavus; test: Synergistic antifungal activity against Aspergillus flavus ATCC 16870 measured after 48 hrs in presence of fluconazole by two-dimensional broth microdilution checkboard method; assay type: functional; conditions: ATCC 16870, 48 h; in short: as §3
[13] = system: Aspergillus fumigatus; test: Synergistic antifungal activity against Aspergillus fumigatus GIMCC 3.19 measured after 48 hrs in presence of fluconazole by two-dimensional broth microdilution checkboard method; assay type: functional; conditions: GIMCC 3.19, 48 h; in short: as §3
[14] = system: Cryptococcus neoformans; test: Synergistic antifungal activity against Cryptococcus neoformans ATCC 32719 measured after 48 hrs in presence of fluconazole by two-dimensional broth microdilution checkboard method; assay type: functional; conditions: ATCC 32719, 48 h; in short: as §3
[15] = system: Candida albicans; test: Synergistic antifungal activity against Candida albicans ATCC 76615 assessed as fluconazole MIC mesured after 48 hrs by two-dimensional broth microdilution checkboard method; assay type: functional; conditions: ATCC 76615, 48 h; in short: as §3
[16] = system: Aspergillus flavus; test: Synergistic antifungal activity against Aspergillus flavus ATCC 16870 assessed as fluconazole MIC mesured after 48 hrs by two-dimensional broth microdilution checkboard method; assay type: functional; conditions: ATCC 16870, 48 h; in short: as §3
[17] = system: Aspergillus fumigatus; test: Synergistic antifungal activity against Aspergillus fumigatus GIMCC 3.19 assessed as fluconazole MIC mesured after 48 hrs by two-dimensional broth microdilution checkboard method; assay type: functional; conditions: GIMCC 3.19, 48 h; in short: as §3
[18] = system: Cryptococcus neoformans; test: Synergistic antifungal activity against Cryptococcus neoformans ATCC 32719 assessed as fluconazole MIC mesured after 48 hrs by two-dimensional broth microdilution checkboard method; assay type: functional; conditions: ATCC 32719, 48 h; in short: as §3
[19] = system: Candida albicans; test: Synergistic antifungal activity against Candida albicans ATCC 76615 assessed as FIC index measured after 48 hrs in presence of fluconazole by two-dimensional broth microdilution checkboard method; assay type: functional; in short: as §3
[20] = system: Aspergillus flavus; test: Synergistic antifungal activity against Aspergillus flavus ATCC 16870 assessed as FIC index measured after 48 hrs in presence of fluconazole by two-dimensional broth microdilution checkboard method; assay type: functional; in short: as §3
[21] = system: Aspergillus fumigatus; test: Synergistic antifungal activity against Aspergillus fumigatus GIMCC 3.19 assessed as FIC index measured after 48 hrs in presence of fluconazole by two-dimensional broth microdilution checkboard method; assay type: functional; in short: as §3
[22] = system: Cryptococcus neoformans; test: Synergistic antifungal activity against Cryptococcus neoformans ATCC 32719 assessed as FIC index measured after 48 hrs in presence of fluconazole by two-dimensional broth microdilution checkboard method; assay type: functional; in short: as §3

Structure (SMILES) | inhibition [1] [%] | MIC [2] [µM] | MIC [3] [µM] | MIC [4] [µM] | MIC [5] [µM] | other results
CCC(NC(=O)Cn1c(=O)c2ccccc2n(C)c1=O)C(=O)O (centres undefined) | 13.2 | 800 (≈ 255 µg/mL) | 1600 (≈ 511 µg/mL) | 800 (≈ 255 µg/mL) | > 1600 | 
CC(C)C[C@H](NC(=O)Cn1c(=O)c2ccccc2n(C)c1=O)C(=O)O | 52.8 | 730 (≈ 254 µg/mL) | > 1470 | > 1470 | > 1470 | 
Cn1c(=O)n(CC(=O)N[C@@H](Cc2c[nH]c3ccccc23)C(=O)O)c(=O)c2ccccc21 | 43.8 | > 1210 | 600 (≈ 252 µg/mL) | 600 (≈ 252 µg/mL) | > 1210 | 
Cn1c(=O)n(CC(=O)N[C@@H](Cc2cnc[nH]2)C(=O)O)c(=O)c2ccccc21 | 61.5 | 1370 (≈ 509 µg/mL) | > 1370 | 680 (≈ 253 µg/mL) | > 1370 | IC50 [6]: 300 µM
C[C@@H](NC(=O)Cn1c(=O)c2ccccc2n(C)c1=O)C(=O)O | 47.8 | 830 (≈ 253 µg/mL) | 830 (≈ 253 µg/mL) | 830 (≈ 253 µg/mL) | 1670 (≈ 510 µg/mL) | 
Cn1c(=O)n(CC(=O)NCC(=O)O)c(=O)c2ccccc21 | 22.6 | > 1750 | 870 (≈ 253 µg/mL) | 870 (≈ 253 µg/mL) | > 1750 | 
Cn1c(=O)n(CC(=O)NCCC(=O)O)c(=O)c2ccccc21 | 47.5 | 830 (≈ 253 µg/mL) | 1670 (≈ 510 µg/mL) | 830 (≈ 253 µg/mL) | 1670 (≈ 510 µg/mL) | 
OC(Cn1cncn1)(Cn1cncn1)c1ccc(F)cc1F [FLUCONAZOLE] |  | 50 (≈ 15.3 µg/mL) | 100 (≈ 30.6 µg/mL) | 100 (≈ 30.6 µg/mL) | 200 (≈ 61.3 µg/mL) | MIC [7]: 104 µM (≈ 31.9 µg/mL); MIC [8]: 104 µM (≈ 31.9 µg/mL); MIC [9]: 209 µM (≈ 64 µg/mL); MIC [10]: 104 µM (≈ 31.9 µg/mL)
CC(C)[C@H](NC(=O)Cn1c(=O)c2ccccc2n(C)c1=O)C(=O)O | 18.5 | 760 (≈ 253 µg/mL) | > 1530 | 760 (≈ 253 µg/mL) | > 1530 | 
Cn1c(=O)n(CC(=O)NCCCC(=O)O)c(=O)c2ccccc21 | 68.2 | 800 (≈ 255 µg/mL) | 1600 (≈ 511 µg/mL) | 800 (≈ 255 µg/mL) | 1600 (≈ 511 µg/mL) | IC50 [6]: 300 µM
Cn1c(=O)n(CC(=O)N[C@@H](CO)C(=O)O)c(=O)c2ccccc21 | 56.2 | 790 (≈ 254 µg/mL) | 1590 (≈ 511 µg/mL) | > 1590 | > 1590 | 
Cn1c(=O)n(CC(=O)N2CCC[C@H]2C(=O)O)c(=O)c2ccccc21 | 75.5 | 770 (≈ 255 µg/mL) | 1540 (≈ 510 µg/mL) | 770 (≈ 255 µg/mL) | > 1540 | IC50 [6]: 180 µM; MIC [7]: 773 µM (≈ 256 µg/mL); MIC [8]: 773 µM (≈ 256 µg/mL); MIC [9]: 1540 µM (≈ 512 µg/mL); MIC [10]: 773 µM (≈ 256 µg/mL); MIC [11]: 386 µM; MIC [12]: 193 µM; MIC [13]: 1540 µM; MIC [14]: 386 µM; MIC [15]: 13 µM; MIC [16]: 7 µM; MIC [17]: 13 µM; MIC [18]: 104 µM; fractional inhibitory concentration index (FICI) [19]: 0.625; fractional inhibitory concentration index (FICI) [20]: 0.3125; fractional inhibitory concentration index (FICI) [21]: 1.0625; fractional inhibitory concentration index (FICI) [22]: 1.5
Cn1c(=O)n(CC(=O)NC(Cc2ccc(OC(=O)Cn3c(=O)c4ccccc4n(C)c3=O)cc2)C(=O)O)c(=O)c2ccccc21 (centres undefined) | 65.3 | 410 (≈ 252 µg/mL) | 410 (≈ 252 µg/mL) | 410 (≈ 252 µg/mL) | 830 (≈ 509 µg/mL) | IC50 [6]: 166 µM; MIC [7]: 417 µM (≈ 256 µg/mL); MIC [8]: 417 µM (≈ 256 µg/mL); MIC [9]: 834 µM (≈ 512 µg/mL); MIC [10]: 417 µM (≈ 256 µg/mL); MIC [11]: 417 µM; MIC [12]: 209 µM; MIC [13]: 209 µM; MIC [14]: 26 µM; MIC [15]: 13 µM; MIC [16]: 26 µM; MIC [17]: 52 µM; MIC [18]: 52 µM; fractional inhibitory concentration index (FICI) [19]: 1.125; fractional inhibitory concentration index (FICI) [20]: 0.625; fractional inhibitory concentration index (FICI) [21]: 0.3125; fractional inhibitory concentration index (FICI) [22]: 0.5625
CSCC[C@H](NC(=O)Cn1c(=O)c2ccccc2n(C)c1=O)C(=O)O | 43.1 | 1400 (≈ 512 µg/mL) | > 1400 | 700 (≈ 256 µg/mL) | > 1400 | 
Cn1c(=O)n(CC(=O)N[C@@H](Cc2ccccc2)C(=O)O)c(=O)c2ccccc21 | 50.5 | > 1340 | > 1340 | > 1340 | > 1340 | 
